Laboratory results from ChEMBL document CHEMBL4257503, “N-Acetyl-3-aminopyrazoles block the non-canonical NF-kB cascade by selectively inhibiting NIK” (Medchemcomm, 2018).

Legend:
[1] = target: T1, Inhibitor of nuclear factor kappa-B kinase subunit epsilon (Homo sapiens, UniProt Q14164); experiment: Inhibition of recombinant human full-length N-terminal GST-fused/His6-tagged IKKepsilon (M1 to V716 residues) expressed in Sf9 insect cells using ERLLDDRHDSGLDSMKDEE peptide as substrate measured after 60 mins by ADP-Glo kinase assay
T1 sequence (Q14164 whole entry): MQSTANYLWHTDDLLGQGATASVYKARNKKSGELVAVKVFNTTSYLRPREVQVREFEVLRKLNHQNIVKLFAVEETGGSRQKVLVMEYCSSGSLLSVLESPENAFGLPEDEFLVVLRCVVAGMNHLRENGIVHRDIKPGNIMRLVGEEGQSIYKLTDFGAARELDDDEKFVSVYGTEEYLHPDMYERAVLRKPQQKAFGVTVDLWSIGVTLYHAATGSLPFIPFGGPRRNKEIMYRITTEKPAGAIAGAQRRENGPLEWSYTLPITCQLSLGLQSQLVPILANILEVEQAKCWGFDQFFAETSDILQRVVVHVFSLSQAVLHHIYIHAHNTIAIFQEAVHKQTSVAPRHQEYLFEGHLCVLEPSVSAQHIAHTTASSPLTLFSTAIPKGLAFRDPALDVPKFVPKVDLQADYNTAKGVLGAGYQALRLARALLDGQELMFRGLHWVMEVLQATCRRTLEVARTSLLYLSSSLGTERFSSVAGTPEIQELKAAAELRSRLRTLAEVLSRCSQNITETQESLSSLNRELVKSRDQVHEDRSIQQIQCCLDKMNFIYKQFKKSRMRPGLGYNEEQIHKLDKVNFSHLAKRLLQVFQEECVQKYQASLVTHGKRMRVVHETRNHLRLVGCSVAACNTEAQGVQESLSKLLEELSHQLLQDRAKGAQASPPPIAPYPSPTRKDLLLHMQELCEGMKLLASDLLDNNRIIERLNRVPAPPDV

[2] = target: T2, Inhibitor of nuclear factor kappa-B kinase subunit alpha (Homo sapiens, UniProt O15111); experiment: Inhibition of recombinant full length human His-tagged IKKalpha expressed in baculovirus expression system using ERLLDDRHDSGLDSMKDEE peptide as substrate measured after 60 mins by ADP-Glo kinase assay
T2 sequence (O15111 whole entry): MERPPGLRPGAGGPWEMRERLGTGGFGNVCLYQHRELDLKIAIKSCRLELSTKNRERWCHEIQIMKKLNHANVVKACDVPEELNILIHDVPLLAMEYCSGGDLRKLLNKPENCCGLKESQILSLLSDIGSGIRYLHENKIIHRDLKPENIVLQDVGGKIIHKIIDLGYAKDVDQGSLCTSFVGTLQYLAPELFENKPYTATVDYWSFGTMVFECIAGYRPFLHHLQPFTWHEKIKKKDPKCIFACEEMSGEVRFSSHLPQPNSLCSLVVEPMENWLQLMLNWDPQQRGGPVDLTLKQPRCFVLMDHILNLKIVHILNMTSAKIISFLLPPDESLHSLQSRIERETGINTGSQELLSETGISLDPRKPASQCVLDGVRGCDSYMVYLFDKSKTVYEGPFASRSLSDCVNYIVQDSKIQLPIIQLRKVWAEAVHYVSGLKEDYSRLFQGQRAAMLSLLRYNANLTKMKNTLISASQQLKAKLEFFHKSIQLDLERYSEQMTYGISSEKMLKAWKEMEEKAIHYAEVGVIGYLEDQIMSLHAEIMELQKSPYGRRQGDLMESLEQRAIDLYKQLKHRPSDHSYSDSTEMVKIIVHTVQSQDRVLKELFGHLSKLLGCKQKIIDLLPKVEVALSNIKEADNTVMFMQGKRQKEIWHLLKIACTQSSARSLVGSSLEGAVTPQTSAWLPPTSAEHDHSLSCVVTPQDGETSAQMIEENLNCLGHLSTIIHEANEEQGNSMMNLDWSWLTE
Procedure, shortened: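 Recombinant human IKKα, peptide substrate 100 µM, enzyme 8 ng/µL, ATP 1 µM in Tris-HCl pH 7.5 buffer with MgCl2, MnCl2, DTT, Na3VO4, BSA; 25°C, 60 min; ADP-Glo luminescence. Ten concentrations 0.005–100 µM; IC50 by nonlinear regression; means ± SD of three independent experiments.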

[3] = target: T3, Mitogen-activated protein kinase kinase kinase 14 (Homo sapiens, UniProt Q99558); experiment: Inhibition of NIK-induced NFkappaB activation in human EJM cells at 50 uM after 6 hrs by dual luciferase reporter gene assay relative to control; format: cell-based
Procedure, shortened: (§1)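 Cells were nucleofected with the pGL4.32 NF-κB-RE firefly luciferase and pGL4.74 TK-Renilla plasmids (3 µg, 10:1 ratio) and cultured for 24 h at 37 °C. Compound (10, 25, 50 or 100 µM) was then added for 6 h. Firefly luminescence was normalised to Renilla from the same sample and expressed as % of vehicle control. Means ± SD of three independent experiments.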
Target sequence in this assay (Q99558 whole entry, looked up): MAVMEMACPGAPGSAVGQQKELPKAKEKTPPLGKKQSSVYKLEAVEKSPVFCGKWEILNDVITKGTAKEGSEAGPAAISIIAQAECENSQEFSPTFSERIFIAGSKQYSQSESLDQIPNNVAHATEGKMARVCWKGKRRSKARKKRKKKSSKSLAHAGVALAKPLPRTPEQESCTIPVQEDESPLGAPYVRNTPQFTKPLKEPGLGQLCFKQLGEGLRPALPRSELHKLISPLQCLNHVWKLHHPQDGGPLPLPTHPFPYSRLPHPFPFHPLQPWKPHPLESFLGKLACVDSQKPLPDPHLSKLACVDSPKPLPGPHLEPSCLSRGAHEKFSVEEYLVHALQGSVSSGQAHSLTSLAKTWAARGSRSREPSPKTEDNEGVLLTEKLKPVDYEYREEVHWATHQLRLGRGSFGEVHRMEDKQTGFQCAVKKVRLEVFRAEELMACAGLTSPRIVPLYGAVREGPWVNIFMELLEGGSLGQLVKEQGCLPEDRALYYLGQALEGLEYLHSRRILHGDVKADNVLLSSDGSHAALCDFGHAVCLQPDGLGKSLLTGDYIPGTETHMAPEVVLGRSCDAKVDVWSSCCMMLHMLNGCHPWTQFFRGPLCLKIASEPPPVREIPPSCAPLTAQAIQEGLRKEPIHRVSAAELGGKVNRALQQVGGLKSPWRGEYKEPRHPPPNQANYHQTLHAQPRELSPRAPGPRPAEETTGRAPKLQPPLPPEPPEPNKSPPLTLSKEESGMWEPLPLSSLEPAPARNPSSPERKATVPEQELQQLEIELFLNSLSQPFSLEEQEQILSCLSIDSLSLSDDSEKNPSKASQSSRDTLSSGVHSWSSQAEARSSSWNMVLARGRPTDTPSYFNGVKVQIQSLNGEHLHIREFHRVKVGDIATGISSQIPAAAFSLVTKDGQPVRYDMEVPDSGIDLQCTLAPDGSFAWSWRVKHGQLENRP

[4] = Cytotoxicity against human MDA-MB-231 cells assessed as cell viability at 100 uM after 6 hrs by CellTiter Glo luminescent assay relative to control; format: cell-based; details: read-out: Activity
Procedure, shortened: (§2)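 Cells seeded at 5 x 10^3 per well and exposed for 6 h to the compound (10, 25, 50 or 100 µM) or to DMSO vehicle. Viability was read as intracellular ATP by CellTiter Glo luminescence.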

Homo sapiens [5] = species on record: Homo sapiens; experiment: Inhibition of NFkappaB activation in human SKBR3 cells at 100 uM after 6 hrs by dual luciferase reporter gene assay relative to control; format: cell-based; procedure, shortened: as §1
MDA-MB-231 [6] = experiment: Inhibition of NFkappaB activation in human MDA-MB-231 cells at 100 uM after 6 hrs by dual luciferase reporter gene assay relative to control; format: cell-based; procedure, shortened: as §1
[7] = target: T3, Mitogen-activated protein kinase kinase kinase 14; experiment: Inhibition of recombinant human full-length N-terminal GST-fused/His6-tagged NIK (M1 to P947 residues) expressed in Sf9 insect cells using AKDVDQGSLCTSFVGTLQY peptide as substrate measured after 60 mins by ADP-Glo kinase assay
Target sequence in this assay (Q99558 whole entry): as the sequence (Q99558 whole entry, looked up) above

[8] = target: T4, Inhibitor of nuclear factor kappa-B kinase subunit beta (Homo sapiens, UniProt O14920); experiment: Inhibition of recombinant human full-length N-terminal GST-fused/His6-tagged IKKbeta (M1 to S756 residues) expressed in Sf9 insect cells using ERLLDDRHDSGLDSMKDEE peptide as substrate measured after 60 mins by ADP-Glo kinase assay
T4 sequence (O14920 whole entry): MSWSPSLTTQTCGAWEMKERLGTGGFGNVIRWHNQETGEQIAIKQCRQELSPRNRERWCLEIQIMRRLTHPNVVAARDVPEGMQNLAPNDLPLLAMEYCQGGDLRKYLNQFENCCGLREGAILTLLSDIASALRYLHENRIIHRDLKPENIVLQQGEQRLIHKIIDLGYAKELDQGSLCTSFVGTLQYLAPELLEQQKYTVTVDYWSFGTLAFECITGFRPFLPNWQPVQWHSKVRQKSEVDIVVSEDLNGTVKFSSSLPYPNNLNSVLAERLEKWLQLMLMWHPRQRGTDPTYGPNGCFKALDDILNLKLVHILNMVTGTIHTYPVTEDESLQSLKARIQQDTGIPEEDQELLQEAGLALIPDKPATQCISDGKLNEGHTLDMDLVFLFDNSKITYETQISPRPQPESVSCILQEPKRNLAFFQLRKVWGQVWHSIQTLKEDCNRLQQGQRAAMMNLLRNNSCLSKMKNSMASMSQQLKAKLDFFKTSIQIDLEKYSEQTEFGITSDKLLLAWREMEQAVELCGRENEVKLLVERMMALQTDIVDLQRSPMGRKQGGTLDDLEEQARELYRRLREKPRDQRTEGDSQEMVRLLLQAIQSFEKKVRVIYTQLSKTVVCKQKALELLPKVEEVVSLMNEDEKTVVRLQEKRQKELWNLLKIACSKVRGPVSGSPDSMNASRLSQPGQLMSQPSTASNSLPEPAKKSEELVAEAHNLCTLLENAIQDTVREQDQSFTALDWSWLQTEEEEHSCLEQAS

[9] = Cytotoxicity against human EJM cells assessed as cell viability at 50 uM after 6 hrs by CellTiter Glo luminescent assay relative to control; format: cell-based; details: read-out: Activity; procedure, shortened: as §2
[10] = Cytotoxicity against human SKBR3 cells assessed as cell viability at 100 uM after 6 hrs by CellTiter Glo luminescent assay relative to control; format: cell-based, SK-BR-3; details: read-out: Activity; procedure, shortened: as §2
[11] = target: T3, Mitogen-activated protein kinase kinase kinase 14; experiment: Inhibition of NIK-induced NFkappaB activation in human EJM cells at 25 uM after 6 hrs by dual luciferase reporter gene assay relative to control; format: cell-based; procedure, shortened: as §1
Target sequence in this assay (Q99558 whole entry, looked up): as the sequence (Q99558 whole entry, looked up) above

[12] = Cytotoxicity against human EJM cells assessed as cell viability at 25 uM after 6 hrs by CellTiter Glo luminescent assay relative to control; format: cell-based; details: read-out: Activity; procedure, shortened: as §2
[13] = Cytotoxicity against human SKBR3 cells assessed as cell viability at 50 uM after 6 hrs by CellTiter Glo luminescent assay relative to control; format: cell-based, SK-BR-3; details: read-out: Activity; procedure, shortened: as §2
[14] = target: T3, Mitogen-activated protein kinase kinase kinase 14; experiment: Inhibition of NIK-induced NFkappaB activation in human EJM cells at 20 uM after 6 hrs by dual luciferase reporter gene assay relative to control; format: cell-based
Target sequence in this assay (Q99558 whole entry, looked up): as the sequence (Q99558 whole entry, looked up) above

[15] = Cytotoxicity against human MDA-MB-231 cells assessed as cell viability at 50 uM after 6 hrs by CellTiter Glo luminescent assay relative to control; format: cell-based; details: read-out: Activity; procedure, shortened: as §2
[16] = Cytotoxicity against human EJM cells assessed as cell viability at 20 uM after 6 hrs by CellTiter Glo luminescent assay relative to control; format: cell-based; details: read-out: Activity
Homo sapiens [17] = species on record: Homo sapiens; experiment: Inhibition of NFkappaB activation in human SKBR3 cells at 50 uM after 6 hrs by dual luciferase reporter gene assay relative to control; format: cell-based; procedure, shortened: as §1
MDA-MB-231 [18] = experiment: Inhibition of NFkappaB activation in human MDA-MB-231 cells at 50 uM after 6 hrs by dual luciferase reporter gene assay relative to control; format: cell-based; procedure, shortened: as §1

Row | SMILES | IC50 [1] | IC50 [2] | inhibition [3] | viability at 6 h, 100 µM [4] | inhibition (Homo sapiens [5]) | inhibition (MDA-MB-231 [6]) | IC50 [7] | IC50 [8] | viability at 6 h, 50 µM [9] | viability at 6 h, 100 µM [10] | inhibition [11] | viability at 6 h, 25 µM [12] | viability at 6 h, 50 µM [13] | inhibition [14] | viability at 6 h, 50 µM [15] | viability at 6 h, 20 µM [16] | inhibition (Homo sapiens [17]) | inhibition (MDA-MB-231 [18])
1 | CCC(=O)n1nc(C)c(-c2ccc(Cl)c(Cl)c2)c1N | > 100 µM | > 100 µM | 66.8% | ≥ 80% | -3.14% | 10.3% | 27.4 µM | > 100 µM | ≥ 80% | ≥ 80% | – | – | – | – | – | – | – | –
2 | Cc1nn(C(=O)C2CCCCC2)c(N)c1-c1ccc(Cl)c(Cl)c1 | > 100 µM | > 100 µM | – | ≥ 80% | 3.7% | 2.36% | 3.3 µM | > 100 µM | – | ≥ 80% | 94.7% | ≥ 80% | – | – | – | – | – | –
3 | O=C(Nc1cc(Cl)c2c(c1)[nH]c1cnccc12)c1cccnc1 | > 100 µM | > 100 µM | – | – | – | – | > 100 µM | 0.09 µM | – | – | – | – | ≥ 80% | 89.3% | ≥ 80% | ≥ 80% | 3.6% | 87.9%
4 | Cc1n[nH]c(N)c1-c1ccc(Cl)cc1 | > 100 µM | > 100 µM | 10.4% | – | 4.2% | – | 61.1 µM | 37.9 µM | ≥ 80% | ≥ 80% | – | – | – | – | ≥ 80% | – | – | 29.9%
5 | CC(=O)n1nc(C)c(-c2ccc(C)c(C)c2)c1N | > 100 µM | > 100 µM | – | – | – | – | 39.6 µM | > 100 µM | – | – | – | – | – | – | – | – | – | –
6 | Cc1[nH]nc(NC(=O)C(F)(F)F)c1-c1ccc(Cl)c(Cl)c1 | > 100 µM | 34.9 µM | – | – | – | – | > 100 µM | > 100 µM | – | – | – | – | – | – | – | – | – | –
7 | Cc1c(N)n[nH]c1-c1ccc(Cl)c(Cl)c1 | > 100 µM | > 100 µM | – | – | – | – | > 100 µM | 75.7 µM | – | – | – | – | – | – | – | – | – | –
8 | Cc1[nH]nc(N)c1-c1cccc(Cl)c1 | 93.4 µM | > 100 µM | – | – | – | – | > 100 µM | > 100 µM | – | – | – | – | – | – | – | – | – | –
9 | CC(=O)n1nc(N)c(Br)c1C | > 100 µM | > 100 µM | – | – | – | – | 12.5 µM | 47.7 µM | – | – | – | – | – | – | – | – | – | –
10 | Cc1nn(C(=O)c2ccccc2)c(N)c1-c1ccc(Cl)c(Cl)c1 | > 100 µM | > 100 µM | 75.2% | ≥ 80% | 0.31% | 13.8% | 23 µM | > 100 µM | ≥ 80% | ≥ 80% | – | – | – | – | – | – | – | –
11 | Cc1c(-c2ccc(Cl)c(Cl)c2)c(N)nn1C(=O)c1cccnc1 | > 100 µM | > 100 µM | – | – | – | – | > 100 µM | > 100 µM | – | – | – | – | – | – | – | – | – | –
12 | Cc1n[nH]c(N)c1-c1ccccc1 | > 100 µM | > 100 µM | – | – | – | – | > 100 µM | > 100 µM | – | – | – | – | – | – | – | – | – | –
13 | Cc1nn(C(=O)C2CCC2)c(N)c1-c1ccc(Cl)c(Cl)c1 | > 100 µM | > 100 µM | – | ≥ 80% | 5.2% | 2.36% | 2.9 µM | > 100 µM | – | ≥ 80% | 96.2% | ≥ 80% | – | – | – | – | – | –
